The source made the active and inactive calls. The calls are words filed in the database; no cut-off is given here.
What was measured:
[1] = Drug uptake in nucleolus of human U87 cells assessed as change in fluorescence signal at 5 uM for 30 mins co-stained with DAPI for 10 mins followed by treating with RNase and measured after 30 mins by confocal laser fluorescence microscopic analysis; assay type: ADME, subcellular; details: u-87mg atcc, 1.167 h, time 70 min
Quadruplex DNA [2] = assay: Binding affinity to telomeric Htg22 G-quadruplex DNA (unknown origin) assessed as dissociation constant by isothermal titration calorimetric analysis; assay type: nucleic-acid assay
Procedure, shortened: (§1)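 ITC at 25 °C: DNA preannealed at 95 °C for 5 min, cooled and held at 4 °C overnight, in 25 mM KH2PO4, 60 mM KCl, pH 7.4, 0.5% DMSO. DNA 10 μM in cell, ligand 500 μM in syringe; 19 injections of 4 s, 150 s apart, 750 rpm stirring; blank heat subtracted before model fitting.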

[3] = tested on: Quadruplex DNA [UNDEFINED MUTATION]; assay: Effect on confirmation of telomeric Htg24 G-quadruplex DNA G22A mutant (unknown origin) assessed as hybrid topology at 5 uM at pH 7.4 by circular dichroism analysis; assay type: nucleic-acid assay; details: Homo sapiens
Procedure, shortened: (§2)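 CD spectra recorded on G4-DNA and ligand, each at 5 μM, in 10 mM Tris-HCl, pH 7.4, with 60 mM KCl. Scan range 220–340 nm in a 1 mm quartz cuvette, 1 nm bandwidth and step, 0.5 s/point. Each spectrum is the average of three scans.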

Quadruplex DNA [4] = assay: Binding affinity to telomeric Htg24 G-quadruplex DNA (unknown origin) at 5 uM at pH 7.4 by UV-spectrophotometric titration analysis; assay type: nucleic-acid assay
Procedure, shortened: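 UV-vis titration of ligand (5 μM) with Htg24 (0–15 μM) in 10 mM Tris-HCl pH 7.4 containing 60 mM KCl, added until saturation.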

Quadruplex DNA [5] = assay: Binding affinity to G4 quadruplex DNA in human HeLa cells assessed as increase in number of BG4 foci at 10 to 20 uM; assay type: cell-based; details: dose 10-20 µM
[6] = tested on: Quadruplex DNA [UNDEFINED MUTATION]; assay: Effect on confirmation of telomeric Htg24 G-quadruplex DNA T19G mutant (unknown origin) assessed as hybrid topology at 5 uM at pH 7.4 by circular dichroism analysis; assay type: nucleic-acid assay; details: Homo sapiens; procedure, shortened: as §2
[7] = tested on: Quadruplex DNA [UNDEFINED MUTATION]; assay: Effect on confirmation of telomeric Htg24 G-quadruplex DNA A14G mutant (unknown origin) assessed as hybrid topology at 5 uM at pH 7.4 by circular dichroism analysis; assay type: nucleic-acid assay; details: Homo sapiens; procedure, shortened: as §2
PC-3 = assay: Antiproliferative activity against human PC-3 cells assessed as reduction in cell viability […] by MTT assay; assay type: functional, cell-based
HepG2 = assay: Antiproliferative activity against human HepG2 cells assessed as reduction in cell viability […] by MTT assay; assay type: functional, cell-based
[8] = tested on: Quadruplex DNA [UNDEFINED MUTATION]; assay: Binding affinity to telomeric Htg24 G-quadruplex DNA G15A mutant (unknown origin) assessed as fluorescence signal at 5 uM under pH condition 7.4 by fluorescence titration analysis; assay type: nucleic-acid assay; details: Homo sapiens
[9] = tested on: Quadruplex DNA [UNDEFINED MUTATION]; assay: Effect on confirmation of telomeric Htg24 G-quadruplex DNA G22C mutant (unknown origin) assessed as hybrid topology at 5 uM at pH 7.4 by circular dichroism analysis; assay type: nucleic-acid assay; details: Homo sapiens; procedure, shortened: as §2
MCF7 = assay: Antiproliferative activity against human MCF7 cells assessed as reduction in cell viability […] by MTT assay; assay type: functional, cell-based
Quadruplex DNA [10] = assay: Binding affinity to G4 quadruplex DNA in human U87 cells assessed as increase in BG4-induced fluorescence signal at 5 uM incubated for 30 mins by immunofluorescence based confocal microscopic analysis; assay type: cell-based
Procedure, shortened: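 U87 cells fixed in 4% paraformaldehyde for 15 min, permeabilized with 0.1% Triton X-100 at 37 °C for 30 min, blocked with 5% goat serum for 3 h. BG4 antibody 3 h at 37 °C, then DyLight 405 anti-mouse IgG 3 h at 37 °C, then ligand 5 μM for 30 min. Confocal imaging for co-localization.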

Quadruplex DNA [11] = assay: Binding affinity to telomeric Htg24 G-quadruplex DNA (unknown origin) assessed as dissociation constant by isothermal titration calorimetric analysis; assay type: nucleic-acid assay; procedure, shortened: as §1
Quadruplex DNA [12] = assay: Binding affinity to telomeric Htg24 G-quadruplex DNA (unknown origin) assessed as change in melting temperature at 5 uM at pH 7.4 by circular dichroism analysis; assay type: nucleic-acid assay
Procedure, shortened: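 CD melting: G4-DNA 5 μM with ligand 5 μM in 10 mM Tris-HCl pH 7.4, 60 mM KCl; signal recorded at 1 °C intervals from 25 to 95 °C, heating 1.0 °C/min.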

[13] = tested on: Quadruplex DNA [UNDEFINED MUTATION]; assay: Binding affinity to telomeric Htg24 G-quadruplex DNA G3T mutant (unknown origin) assessed as negative fluorescence signal at 5 uM under pH condition 7.4 by fluorescence titration analysis; assay type: nucleic-acid assay; details: Homo sapiens
Procedure, shortened: (§3)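 Ligand held at 5 μM and mixed with each Htg24 point mutant in Tris-HCl buffer containing 60 mM KCl, pH 7.4. Fluorescence was read, and the signal change was computed as (F mutant − F wild type)/F wild type.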

[14] = tested on: Quadruplex DNA [UNDEFINED MUTATION]; assay: Effect on confirmation of telomeric Htg24 G-quadruplex DNA A20G mutant (unknown origin) assessed as hybrid topology at 5 uM at pH 7.4 by circular dichroism analysis; assay type: nucleic-acid assay; details: Homo sapiens; procedure, shortened: as §2
[15] = tested on: Quadruplex DNA [UNDEFINED MUTATION]; assay: Binding affinity to telomeric Htg24 G-quadruplex DNA G16T mutant (unknown origin) assessed as negative fluorescence signal at 5 uM under pH condition 7.4 by fluorescence titration analysis; assay type: nucleic-acid assay; details: Homo sapiens
Procedure, shortened: (§4)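 Ligand 5 μM mixed with wild-type or point-mutant Htg24 in Tris-HCl buffer with 60 mM KCl; signal change calculated as (F mutant − F wild type)/F wild type.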

[16] = tested on: Quadruplex DNA [UNDEFINED MUTATION]; assay: Binding affinity to telomeric Htg24 G-quadruplex DNA G3A mutant (unknown origin) assessed as negative fluorescence signal at 5 uM under pH condition 7.4 by fluorescence titration analysis; assay type: nucleic-acid assay; details: Homo sapiens; procedure, shortened: as §3
[17] = Drug uptake in nucleolus of human U87 cells assessed as disappearance of fluorescence signal at 5 uM for 30 mins co-stained with DAPI for 10 mins followed by treating with DNase and measured after 30 mins by confocal laser fluorescence microscopic analysis; assay type: ADME, subcellular; details: u-87mg atcc, 1.167 h, time 70 min
[18] = tested on: Quadruplex DNA [UNDEFINED MUTATION]; assay: Binding affinity to telomeric Htg24 G-quadruplex DNA G23A mutant (unknown origin) assessed as fluorescence signal at 5 uM under pH condition 7.4 by fluorescence titration analysis; assay type: nucleic-acid assay; details: Homo sapiens; procedure, shortened: as §3
[19] = tested on: Quadruplex DNA [UNDEFINED MUTATION]; assay: Binding affinity to telomeric Htg24 G-quadruplex DNA T18G mutant (unknown origin) assessed as negative fluorescence signal at 5 uM under pH condition 7.4 by fluorescence titration analysis; assay type: nucleic-acid assay; details: Homo sapiens; procedure, shortened: as §3
[20] = Water solubility of compound at 25 degreeC; assay type: physicochemical
Procedure, shortened: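 Solubility in water measured at 25 °C.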

Quadruplex DNA [21] = assay: Binding affinity to G4 quadruplex DNA in human U87 cells assessed as decrease in fluorescence intensity at 5 uM in presence of 5 to 20 uM BRACO19 by DAPI staining based confocal laser microscopic analysis; assay type: cell-based
Procedure, shortened: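 Live U87 cells stained with ligand (5 μM) plus DAPI, with BRACO19 added at 0, 5, 10, 15 or 20 μM. Confocal imaging with excitation at 488 or 571 nm for the ligand and 402 nm for DAPI; nuclear spot fluorescence intensity scored.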

[22] = tested on: Quadruplex DNA [UNDEFINED MUTATION]; assay: Binding affinity to telomeric Htg24 G-quadruplex DNA G21C mutant (unknown origin) assessed as strong fluorescence signal at 5 uM under pH condition 7.4 by fluorescence titration analysis; assay type: nucleic-acid assay; details: Homo sapiens; procedure, shortened: as §4

CN(C)c1ccc(/C=C/c2cc(/C=C3\Sc4ccccc4N3CCCN3CCOCC3)c3ccccc3[n+]2C)cc1.[I-]
Drug uptake [1]: Not Active
Kd (Quadruplex DNA [2]): 0.71 µM
Activity [3]: Active
Activity (Quadruplex DNA [4]): Active
Activity (Quadruplex DNA [5]): Active
Activity [6]: Active
Activity [7]: Active
IC50 (PC-3): 12.8 µM
IC50 (HepG2): 12.8 µM
Activity [8]: inactive
Activity [9]: Active
IC50 (MCF7): 14.5 µM
Activity (Quadruplex DNA [10]): Active
Kd (Quadruplex DNA [11]): 0.65 µM
ΔTm (Quadruplex DNA [12]): 9.1 °C
Activity [13]: Active
Activity [14]: Active
Activity [15]: Active
Activity [16]: Active
Drug uptake [17]: Active
Activity [18]: inactive
Activity [19]: Active
solubility [20]: 122 µM
Activity (Quadruplex DNA [21]): Active
Activity [22]: Active

From ChEMBL document CHEMBL4834396, “Molecular Recognition and Imaging of Human Telomeric G-Quadruplex DNA in Live Cells: A Systematic Advancement of Thiazole Orange Scaffold To Enhance Binding Specificity and Inhibition of Gene Expression” (J Med Chem, 2021)
